Assay results: article PMC7034990 (Science Advances, 2020)

Assays:
[1] = system: Ca2+-activated Cl− secretion in bronchial epithelia; test: Ca2+-activated Cl− secretion elicited by UTP; type: cell-based, human; details: UTP 100 μM; ARN23765 10 nM, VX-809 1 μM, 24 hr
How it was run: (§1)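 Primary bronchial epithelial cells came from lung-transplant bronchi and were differentiated on porous inserts, then kept 2–3 weeks under air-liquid culture. Correctors or DMSO were given in basolateral medium. Epithelia were mounted in a vertical diffusion chamber, bicarbonate saline (126 mM NaCl, 24 mM NaHCO3, 10 mM glucose) both sides, gassed 5% CO2:95% air, 37°C. Voltage was clamped and short-circuit current recorded. ENaC was blocked with amiloride (10 μM).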

[2] = system: bronchial epithelial cells (F508del/F508del, F508del/other mutation, non-CF); test: TEEC/PD technique; type: cell-based, human; details: for F508del-CFTR function, ∆Ieq: 10 nM
How it was run: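 CF and non-CF primary bronchial epithelia at air-liquid interface on 0.33-cm2 inserts were treated 24 h at 37°C, 5% CO2. Measurements used Coon's F12 with NaHCO3 replaced by 20 mM Na-Hepes (pH 7.3), after 1 h equilibration. TEER and PD were read at baseline, after apical amiloride 10 μM, forskolin 10 μM + genistein 50 μM bilateral, then apical PPQ102 30 μM, 10 min each. Ieq came from Ohm's law; ∆Ieq = change on PPQ102.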

[3] = biological target: ABC-C2 (multidrug resistance-associated protein 2) (Homo sapiens, UniProt Q92887); test: ABC transporter inhibition, ABC-C2; type: in vitro ADME; details: read-out: inhibition of ABC-C2
[4] = biological target: ABC-B1 (MDR1, P-glycoprotein) (Homo sapiens, UniProt P08183); test: ABC transporter inhibition, ABC-B1; type: in vitro ADME
[5] = system: F508del/F508del bronchial epithelial cells; test: Short-circuit current recordings on primary CF bronchial epithelial cells; type: cell-based, human
How it was run: as §1

F508del-CFTR FRT cells = test: Transepithelial electrical conductance; type: cell-based; details: 24 hours, compared to VX-809 (1 μM)
How it was run: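 F508del-CFTR FRT cells on porous membranes were treated 24 h at 37°C, 5% CO2. Same saline both sides: 130 mM NaCl, 10 mM Na-Hepes pH 7.3, 10 mM glucose. TEER was read at baseline, after forskolin 20 μM + genistein 50 μM, then after PPQ102 30 μM, waiting 10 min per step. TEER values were converted to TEEC.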

[6] = biological target: T1, F508del-CFTR in CFBE41o− cells (Homo sapiens, UniProt P13569, DEL508-508); test: F508del-CFTR half-life after cycloheximide block of protein synthesis; type: cell-based; details: 24 hours of treatment then cycloheximide, ARN23765 1 nM, VX-809 1 μM
[7] = biological target: T1, F508del-CFTR in CFBE41o− cells; test: Thermoaggregation assay of mutant CFTR in cell lysates; type: cell-based; details: lysates heat-denatured at 28° to 70°C; ARN23765 1 nM, VX-809 1 μM
How it was run: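 F508del-CFTR CFBE41o− cells were treated 24 h; wild-type CFTR CFBE41o− cells were run in parallel. Confluent cells received cycloheximide (150 μg/ml) for 2 h, were lysed in RIPA on ice and cleared at 15,000g, 10 min, 4°C. Lysate (50 μg) was heated 15 min at 28–70°C. Aggregates were removed at 15,000g, 15 min, 4°C; soluble CFTR was immunoblotted and normalised to HSP90AB1.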

[8] = system: F508del/F508del cultured bronchial epithelia; test: Apical fluid pH measurement on CF bronchial epithelia; type: cell-based, human; details: 24 hours
How it was run: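 CF bronchial epithelia at air-liquid interface were treated 24 h with correctors or DMSO vehicle. The apical side then received 75 μl low-buffer modified PBS (pH 7.35) containing 100 μM CPT-cAMP and 1 μM VX-770, for 3 h at 37°C, 5% CO2. The recovered fluid was mixed with SNARF-1 (final 0.1 mg/ml), excited at 544 nm, and the 590/640 nm emission ratio converted to pH by calibration curve.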

[9] = system: receptors, monoamine transporters, ABC proteins, and hERG channel; test: Off-target panel; details: 10 μM
CFBE41o− cells = test: Cell viability panel; type: cell-based; details: 24 hr, positive controls celastrol or cytochalasin D
How it was run: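 CFBE41o− cells. Proliferation: 5000 cells/well; after 24 h, test compound at several concentrations or DMSO; tracked 24 h by high-content imaging. MTT: 50,000 cells/well; treated 24 h after plating; next day MTT 0.5 mg/ml final, 3 h at 37°C; absorbance at 560 nm. Cell death: 50,000 cells/well, treated 24 h, then Hoechst 33342 plus propidium iodide stain and high-content imaging.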

[10] = system: F508del-CFTR CFBE41o− cells; test: HS-YFP assay in CFBE41o− cells expressing F508del-CFTR; type: cell-based

ABC-C2 (multidrug resistance-associated protein 2), sequence (Q92887 whole entry, species assumed): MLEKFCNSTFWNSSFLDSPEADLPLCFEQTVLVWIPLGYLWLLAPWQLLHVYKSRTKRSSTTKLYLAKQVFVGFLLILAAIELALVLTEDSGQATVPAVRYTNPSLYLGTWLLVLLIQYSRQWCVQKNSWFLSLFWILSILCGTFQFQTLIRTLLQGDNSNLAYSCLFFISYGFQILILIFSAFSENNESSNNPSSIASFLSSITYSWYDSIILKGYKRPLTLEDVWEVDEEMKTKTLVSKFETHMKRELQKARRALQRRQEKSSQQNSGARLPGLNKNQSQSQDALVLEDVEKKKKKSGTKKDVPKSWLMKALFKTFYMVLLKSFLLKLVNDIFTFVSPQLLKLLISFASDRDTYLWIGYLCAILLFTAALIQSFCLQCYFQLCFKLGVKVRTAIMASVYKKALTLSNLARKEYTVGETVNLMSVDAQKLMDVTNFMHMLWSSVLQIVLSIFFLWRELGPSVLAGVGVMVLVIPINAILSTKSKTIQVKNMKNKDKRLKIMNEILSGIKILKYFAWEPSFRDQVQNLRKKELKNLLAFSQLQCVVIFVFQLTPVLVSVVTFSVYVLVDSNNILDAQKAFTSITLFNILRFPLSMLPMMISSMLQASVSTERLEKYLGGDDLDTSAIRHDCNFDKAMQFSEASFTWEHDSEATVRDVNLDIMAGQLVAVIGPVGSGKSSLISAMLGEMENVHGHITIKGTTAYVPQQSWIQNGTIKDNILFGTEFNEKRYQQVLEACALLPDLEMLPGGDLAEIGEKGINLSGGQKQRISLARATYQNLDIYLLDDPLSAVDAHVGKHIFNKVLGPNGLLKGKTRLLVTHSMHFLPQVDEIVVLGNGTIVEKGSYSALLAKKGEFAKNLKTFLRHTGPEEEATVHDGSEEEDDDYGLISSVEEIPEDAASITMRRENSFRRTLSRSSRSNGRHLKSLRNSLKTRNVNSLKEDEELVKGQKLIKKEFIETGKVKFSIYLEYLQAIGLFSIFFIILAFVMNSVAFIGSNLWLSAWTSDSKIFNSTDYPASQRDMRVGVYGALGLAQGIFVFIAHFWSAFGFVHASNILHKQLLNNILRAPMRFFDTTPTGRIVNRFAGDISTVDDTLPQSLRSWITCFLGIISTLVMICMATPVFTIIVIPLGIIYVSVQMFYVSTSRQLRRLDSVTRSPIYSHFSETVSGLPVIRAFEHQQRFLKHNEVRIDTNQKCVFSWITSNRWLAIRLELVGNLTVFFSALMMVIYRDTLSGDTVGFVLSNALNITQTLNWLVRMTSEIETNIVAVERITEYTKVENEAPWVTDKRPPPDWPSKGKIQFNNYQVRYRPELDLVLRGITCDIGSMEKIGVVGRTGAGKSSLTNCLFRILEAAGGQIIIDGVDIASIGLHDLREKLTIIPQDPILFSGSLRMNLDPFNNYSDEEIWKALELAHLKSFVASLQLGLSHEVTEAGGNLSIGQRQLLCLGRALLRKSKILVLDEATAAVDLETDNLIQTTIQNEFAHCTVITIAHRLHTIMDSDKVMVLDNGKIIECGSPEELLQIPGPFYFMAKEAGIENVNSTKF
ABC-B1 (MDR1, P-glycoprotein), sequence (P08183 whole entry, species assumed): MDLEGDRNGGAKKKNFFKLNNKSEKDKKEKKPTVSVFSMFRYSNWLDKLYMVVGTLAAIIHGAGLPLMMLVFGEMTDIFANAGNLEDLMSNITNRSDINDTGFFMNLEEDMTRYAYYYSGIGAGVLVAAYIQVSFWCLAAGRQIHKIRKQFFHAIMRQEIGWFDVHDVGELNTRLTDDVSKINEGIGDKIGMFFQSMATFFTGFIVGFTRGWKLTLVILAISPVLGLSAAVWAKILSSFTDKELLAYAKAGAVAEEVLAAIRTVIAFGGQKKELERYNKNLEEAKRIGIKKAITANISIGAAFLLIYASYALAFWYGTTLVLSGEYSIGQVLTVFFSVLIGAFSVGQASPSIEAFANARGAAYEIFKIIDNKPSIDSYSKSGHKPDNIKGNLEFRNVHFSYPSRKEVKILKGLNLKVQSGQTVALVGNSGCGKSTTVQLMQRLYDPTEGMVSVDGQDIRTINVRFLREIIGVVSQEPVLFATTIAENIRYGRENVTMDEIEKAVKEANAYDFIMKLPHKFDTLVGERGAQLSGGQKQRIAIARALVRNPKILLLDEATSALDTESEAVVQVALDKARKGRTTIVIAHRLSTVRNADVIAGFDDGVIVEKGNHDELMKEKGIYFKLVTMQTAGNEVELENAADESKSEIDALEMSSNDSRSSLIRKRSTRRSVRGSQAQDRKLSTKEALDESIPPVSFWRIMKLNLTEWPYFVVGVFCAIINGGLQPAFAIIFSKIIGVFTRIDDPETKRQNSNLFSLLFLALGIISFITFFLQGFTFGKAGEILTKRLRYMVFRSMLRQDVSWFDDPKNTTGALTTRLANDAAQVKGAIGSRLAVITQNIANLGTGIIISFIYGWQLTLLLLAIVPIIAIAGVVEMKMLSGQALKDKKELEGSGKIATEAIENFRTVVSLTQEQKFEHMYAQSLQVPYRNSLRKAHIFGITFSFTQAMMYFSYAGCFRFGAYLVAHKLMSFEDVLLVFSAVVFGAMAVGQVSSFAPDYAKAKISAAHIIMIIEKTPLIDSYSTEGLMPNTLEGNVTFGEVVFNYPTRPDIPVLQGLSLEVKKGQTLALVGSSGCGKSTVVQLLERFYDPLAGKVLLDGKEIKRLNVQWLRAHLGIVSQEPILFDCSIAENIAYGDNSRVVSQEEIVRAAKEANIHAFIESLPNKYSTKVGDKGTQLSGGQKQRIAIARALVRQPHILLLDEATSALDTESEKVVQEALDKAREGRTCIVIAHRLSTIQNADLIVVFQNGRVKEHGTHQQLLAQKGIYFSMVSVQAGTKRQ

For `CN(C(=O)c1cccc(-n2nc(C(F)(F)F)c3c2[C@@H](Oc2ccc(C(=O)O)cc2)CCC3)c1)c1ccc2c(c1)OC(F)(F)O2` [ARN23765], the “Ca2+-activated Cl− secretion” value [1] was “unaffected”, the “F508del-CFTR function, ∆Ieq” value ([2]; cells from four patients with F508del/F508del, 24 hours) was “markedly increased F508del-CFTR function, with results comparable to those of VX-809 (1 μM)” and the “F508del-CFTR function, ∆Ieq” value ([2]; epithelia from two patients with a single copy of F508del and a premature stop codon (R553X and G542X)) was “notably effective”. For the same compound, the “wild-type CFTR function, ∆Ieq” value ([2]; non-CF epithelia, ARN23765 10 nM, VX-809 1 μM) was “elicited a significant increase of wild-type CFTR function”, the inhibition at 10 µM [3] was 27% and the inhibition at 10 µM [4] was 13%. For the same compound, the “effective concentrations lower compared to VX-809 and VX-661” value [5] was “more than 5000 times”, the “time after removal of the compound at which correction can be observed” value [5] was “up to 36 hours” and the “improvement in potency (EC50) with respect to VX-809 / presently available corrector drugs” value ([5]; F508del/F508del bronchial epithelial cells) was “more than 5000 fold”. The EC50 ([5]; Homo sapiens, Epithelial cell) was 0.038 nM, the “extent of rescue after 72 hours of treatment” value ([5]; VX-809 1 μM or ARN23765 1 nM for 72 hours) was “comparable to that of epithelia treated with these correctors for only 24 hours” and the “F508del-CFTR rescue after 120 hours of treatment” value ([5]; VX-809 1 μM or ARN23765 1 nM for 120 hours, compared to 72 hours) was “still maintained”. For the same compound, the “rescue of F508del-CFTR function” value ([5]; short-circuit current, CF primary bronchial epithelial cells, 24 hours) was “decreased at 1 μM”, the “correction of F508del-CFTR, ∆TEEC” value (F508del-CFTR FRT cells) was “high potency and efficacy” and the “increase of half-life of mature CFTR (band C)” value [6] was “threefold”. The “resistance to thermoaggregation of mature CFTR” value [7] was “significantly increased the resistance to thermoaggregation of mature CFTR”, the “pH of the apical fluid, combination of ARN23765 and 4172” value ([8]; ARN23765 10 nM plus 4172 10 μM) was “further increased pH to a level significantly higher than that measured with each corrector alone” and the “pH of the apical fluid, single corrector” value ([8]; ARN23765 10 nM, 4172 10 μM, versus control-treated cells) was “significant increase in pH”. The “effects on a panel of relevant biological targets” value [9] was “no alerting effects”, the “effect on cell viability” value (CFBE41o− cells) was “did not impair cell proliferation nor caused cell toxicity” and the “F508del-CFTR activity (QR) of the ARN23765/VX-809 combination” value ([10]; CFBE41o− cells, VX-809 1 μM, ARN23765 10 nM, or both) was “no additive effect”. For the same compound, the EC50 ([10]; Homo sapiens, CFBE41o-, 24 h) was 0.4 nM.
